Results as given in ChEMBL document CHEMBL1150416, “Design, synthesis and spectroscopic studies of resveratrol aliphatic acid ligands of human serum albumin” (Bioorg Med Chem, 2008).

Columns and labels:
[1] = Solubility in phosphate buffer assessed per 100 g at pH 7; assay type: physicochemical
Summary of the method: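 Excess solid stirred 1 h with pure water or 50 mM phosphate buffer (pH 7; 20 mM NaH2PO4 + 30 mM Na2HPO4) in a sealed dual-wall flask held at 295 K by circulating water. The solid was removed by two 2-min centrifugations. Dissolved content was read by UV–vis at 304 nm and converted using an extinction coefficient of 33,913 M-1 cm-1.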

Albumin [2] = molecular target: T1, Albumin (Homo sapiens, UniProt P02768); assay: Binding affinity to human serum albumin by fluorescence quenching measurement; assay type: ADME; conditions: isolated protein
Summary of the method: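 HSA intrinsic (Trp) fluorescence quenching at 298 K in 50 mM phosphate buffer, pH 7. HSA was held at a fixed level while compound amounts were increased. Excitation 280 nm, emission recorded 290–360 nm, intensity taken at 350 nm; samples read 2 min after mixing, with buffer blanks. Ka was obtained by fitting the modified Stern–Volmer equation.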

Albumin [3] = molecular target: T1, Albumin; assay: Binding affinity to human serum albumin assessed as increase in drug-induced fluorescence at 4 uM by fluorescence enhancing measurement; assay type: ADME; conditions: isolated protein
Summary of the method: (§1)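 HSA binding was read as the resveratrol-moiety fluorescence at 388 nm. The compound was fixed at 4 µM in 50 mM phosphate buffer, pH 7, with HSA either fixed at 4 µM or increased from 2 to 16 µM, at 298 K. Solutions were read 2 min after mixing against buffer/HSA blanks. Ka came from a non-linear fit of fluorescence versus [HSA].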

[4] = Solubility in over saturated phosphate buffer assessed per 100 g at pH 7 after 2 mins; assay type: physicochemical; conditions: pH 7, 2 min
Summary of the method: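 Over-saturated solution made by tapping a suspension in 50 mM phosphate buffer (pH 7) for 2 min at 295 K. Content was read by UV–vis at 304 nm and converted using an extinction coefficient of 33,913 M-1 cm-1.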

[5] = Aqueous solubility assessed per 100 g in pure water; conditions: pH 7
Albumin [6] = molecular target: T1, Albumin; assay: Binding affinity to human serum albumin at 4 uM by fluorescence enhancing measurement; assay type: ADME; conditions: isolated protein; summary of the method: as §1
Albumin [7] = molecular target: T1, Albumin; assay: Binding affinity to human serum albumin at 4 uM by UV-vis measurement; assay type: ADME
Summary of the method: (§2)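 The compound was held at 4 µM in 50 mM phosphate buffer, pH 7 (20 mM NaH2PO4 and 30 mM Na2HPO4), and HSA was added at increasing concentrations. UV–vis absorbance of the compound was read at 318 nm, 2 min after thorough mixing. Buffers without HSA and with matching HSA levels served as blanks. Each compound solution was used only once.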

Albumin [8] = molecular target: T1, Albumin; assay: Binding affinity to human serum albumin assessed as decrease in UV absorbance by UV-vis measurement; assay type: ADME; set-up: scale not given: the % may be the effect or the level left; conditions: isolated protein; summary of the method: as §2

T1 sequence (P02768 whole entry): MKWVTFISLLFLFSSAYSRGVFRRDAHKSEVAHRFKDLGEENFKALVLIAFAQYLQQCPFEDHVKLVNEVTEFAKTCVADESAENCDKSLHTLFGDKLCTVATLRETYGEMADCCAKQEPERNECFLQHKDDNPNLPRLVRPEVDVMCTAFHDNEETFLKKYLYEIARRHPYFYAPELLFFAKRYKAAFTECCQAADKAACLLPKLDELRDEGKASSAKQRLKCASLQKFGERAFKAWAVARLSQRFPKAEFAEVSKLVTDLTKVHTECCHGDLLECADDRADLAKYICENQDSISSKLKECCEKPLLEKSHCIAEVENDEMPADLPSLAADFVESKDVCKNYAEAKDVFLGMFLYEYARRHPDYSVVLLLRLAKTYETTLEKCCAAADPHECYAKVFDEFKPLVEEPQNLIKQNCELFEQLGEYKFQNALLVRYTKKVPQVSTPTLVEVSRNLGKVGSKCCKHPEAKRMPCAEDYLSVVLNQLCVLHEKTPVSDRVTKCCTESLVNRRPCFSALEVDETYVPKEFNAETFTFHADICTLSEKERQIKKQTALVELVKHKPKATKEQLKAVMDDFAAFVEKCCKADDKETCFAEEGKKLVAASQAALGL

Row | Compound | solubility [1] [mg] | Ka (Albumin [2]) [×10⁵ /M] | Activity (Albumin [3]) [%] | solubility [4] [mg] | solubility [5] [mg] | Ka (Albumin [6]) [×10⁵ /M] | Kd (Albumin [7]) [nM] | Ka (Albumin [7]; human, isolated protein, 4 µM) [×10⁵ /M] | Activity (Albumin [8]) [%]
1 | Oc1ccc(/C=C/c2cc(O)cc(O)c2)cc1 [RESVERATROL] | 3.24 | 1.64 |  |  | 3.24 |  |  |  | 
2 | CCOC(=O)COc1ccc(/C=C/c2cc(O)cc(O)c2)cc1 | 1.4 | 1.14 |  |  | 1.93 |  |  |  | 
3 | O=C(O)CCCCCOc1ccc(/C=C/c2cc(O)cc(O)c2)cc1 [RESVERATROL HEXANOIC ACID] | 10.54 | 67 |  |  | 4.52 | 31.2 | 382 | 26.2 | 20

Continued, in another order:

Row | solubility [1] [mg] | Ka (Albumin [2]) [×10⁵ /M] | Activity (Albumin [3]) [%] | solubility [4] [mg] | solubility [5] [mg] | Compound | Ka (Albumin [6]) [×10⁵ /M] | Kd (Albumin [7]) [nM] | Ka (Albumin [7]; human, isolated protein, 4 µM) [×10⁵ /M] | Activity (Albumin [8]) [%]
4 | 313.8 | 2.95 | 50 | 867.8 | 80.91 | O=C(O)COc1ccc(/C=C/c2cc(O)cc(O)c2)cc1 |  |  |  | 
5 | 0.085 | 3.05 |  |  | 0.032 | COC(=O)CCCCCOc1ccc(/C=C/c2cc(O)cc(O)c2)cc1 |  |  |  | 
